Data on 31 molecules can be found in ChEMBL document CHEMBL4602720, “Degradation versus Inhibition: Development of Proteolysis-Targeting Chimeras for Overcoming Statin-Induced Compensatory Upregulation of 3-Hydroxy-3-methylglutaryl Coenzyme A Reductase” (J Med Chem, 2020).

The experiment deals with T1, Protein cereblon/3-hydroxy-3-methylglutaryl-coenzyme A reductase (Cricetulus griseus, UniProt P00347+G3H338).
T1 sequence (P00347 whole entry): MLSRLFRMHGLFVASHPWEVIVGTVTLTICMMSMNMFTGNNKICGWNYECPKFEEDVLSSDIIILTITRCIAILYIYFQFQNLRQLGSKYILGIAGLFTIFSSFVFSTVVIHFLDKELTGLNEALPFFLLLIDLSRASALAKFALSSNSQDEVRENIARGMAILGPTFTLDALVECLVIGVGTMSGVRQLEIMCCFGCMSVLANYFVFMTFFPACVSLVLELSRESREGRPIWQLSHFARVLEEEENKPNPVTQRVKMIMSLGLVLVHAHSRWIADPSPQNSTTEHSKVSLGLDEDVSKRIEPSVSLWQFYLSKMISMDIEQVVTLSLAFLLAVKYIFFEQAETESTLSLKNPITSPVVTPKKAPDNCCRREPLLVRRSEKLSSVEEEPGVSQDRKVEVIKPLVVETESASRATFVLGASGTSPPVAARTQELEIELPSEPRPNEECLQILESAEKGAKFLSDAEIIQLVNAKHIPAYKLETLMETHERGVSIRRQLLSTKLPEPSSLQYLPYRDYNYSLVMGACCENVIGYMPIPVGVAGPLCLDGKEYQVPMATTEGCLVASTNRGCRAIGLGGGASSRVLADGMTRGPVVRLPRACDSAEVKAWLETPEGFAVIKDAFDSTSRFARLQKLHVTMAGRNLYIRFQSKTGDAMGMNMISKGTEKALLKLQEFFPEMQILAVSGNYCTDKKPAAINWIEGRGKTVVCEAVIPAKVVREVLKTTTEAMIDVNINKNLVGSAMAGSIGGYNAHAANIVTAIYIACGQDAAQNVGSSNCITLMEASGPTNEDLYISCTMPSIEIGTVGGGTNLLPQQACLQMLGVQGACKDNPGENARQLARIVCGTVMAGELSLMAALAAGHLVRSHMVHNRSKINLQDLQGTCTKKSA
T1 sequence (G3H338 whole entry): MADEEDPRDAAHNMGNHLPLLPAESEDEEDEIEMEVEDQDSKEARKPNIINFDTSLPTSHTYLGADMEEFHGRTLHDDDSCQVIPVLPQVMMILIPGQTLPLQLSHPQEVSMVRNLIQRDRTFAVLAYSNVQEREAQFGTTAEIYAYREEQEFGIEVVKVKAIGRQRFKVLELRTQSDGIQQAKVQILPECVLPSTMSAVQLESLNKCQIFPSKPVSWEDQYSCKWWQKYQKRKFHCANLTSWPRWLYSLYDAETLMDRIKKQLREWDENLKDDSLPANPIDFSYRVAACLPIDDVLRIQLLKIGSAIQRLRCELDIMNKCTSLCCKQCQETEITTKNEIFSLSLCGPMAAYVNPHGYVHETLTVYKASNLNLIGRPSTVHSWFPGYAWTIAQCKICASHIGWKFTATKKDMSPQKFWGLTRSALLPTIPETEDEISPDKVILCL
In words: Protac activity at CRBN/HMGCR in Insig-1/Insig-2 deficient Chinese hamster SRD15 cells assessed as induction of HMGCR degradation after 16 hrs by immunoblotting analysis. The essentials: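 SRD15 cells treated with compound at varying concentrations for 16 h, final DMSO ≤0.1%; RIPA lysates (Lowry protein) immunoblotted for HMGCR, densitometry normalized to actin, DMSO set to 1; DC50 = concentration giving 50% loss versus DMSO, fitted to dose-response curve, mean of 3 independent experiments.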

Molecules are shown by their SMILES. Bounds are passed on as bounds.

Turning to `CC(C)c1c(C(=O)Nc2ccccc2)c(-c2cccc(OCCCc3cn(CCCCOCCCc4cccc5c4CN(C4CCC(=O)NC4=O)C5=O)nn3)c2)c(-c2ccc(F)cc2)n1CC[C@@H](O)C[C@@H](O)CC(=O)O` (stereo partly specified), the DC50 was above 3 µM.

Turning to `CC(C)c1c(C(=O)Nc2ccccc2)c(-c2cccc(OCCCCc3cn(CCOCCNc4cccc5c4C(=O)N(C4CCC(=O)NC4=O)C5=O)nn3)c2)c(-c2ccc(F)cc2)n1CC[C@@H](O)C[C@@H](O)CC(=O)O` (stereo partly specified), the DC50 is above 3 µM.

For the molecule `CC(C)c1c(C(=O)Nc2ccccc2)c(-c2cccc(OCCCc3cn(CCOCCOCCOCCNc4cccc5c4C(=O)N(C4CCC(=O)NC4=O)C5=O)nn3)c2)c(-c2ccc(F)cc2)n1CC[C@@H](O)C[C@@H](O)CC(=O)O` (stereo partly specified), the DC50 was above 3 µM.

For the molecule `CC(C)c1c(C(=O)Nc2ccccc2)c(-c2cccc(OCCCCCc3cn(CCOCCOCCOCCNc4ccc5c(c4)C(=O)N(C4CCC(=O)NC4=O)C5=O)nn3)c2)c(-c2ccc(F)cc2)n1CC[C@@H](O)C[C@@H](O)CC(=O)O` (stereo partly specified), the DC50 is above 3 µM.

Consider `CC(C)c1c(C(=O)Nc2ccccc2)c(-c2cccc(OCCCc3cn(CCCCCOCC#Cc4cccc5c4CN(C4CCC(=O)NC4=O)C5=O)nn3)c2)c(-c2ccc(F)cc2)n1CC[C@@H](O)C[C@@H](O)CC(=O)O` (stereo partly specified), for which the DC50 was 0.3 µM.

As for `CC(C)c1c(C(=O)Nc2ccccc2)c(-c2cccc(OCCCCc3cn(CCOCCOCCOCCOCCNc4cccc5c4C(=O)N(C4CCC(=O)NC4=O)C5=O)nn3)c2)c(-c2ccc(F)cc2)n1CC[C@@H](O)C[C@@H](O)CC(=O)O` (stereo partly specified), the DC50 turned out to be 0.4 µM.

Regarding `CC(C)c1c(C(=O)Nc2ccccc2)c(-c2cccc(OCCCc3cn(CCCCCCCOCCCc4cccc5c4CN(C4CCC(=O)NC4=O)C5=O)nn3)c2)c(-c2ccc(F)cc2)n1CC[C@@H](O)C[C@@H](O)CC(=O)O` (stereo partly specified), the DC50 stood at 0.6 µM.

With `CC(C)c1c(C(=O)Nc2ccccc2)c(-c2cccc(OCCCc3cn(CCOCCOCCOCCOCCOCCNc4cccc5c4C(=O)N(C4CCC(=O)NC4=O)C5=O)nn3)c2)c(-c2ccc(F)cc2)n1CC[C@@H](O)C[C@@H](O)CC(=O)O` (stereo partly specified), the DC50 is 0.2 µM.

On to `CC(C)c1c(C(=O)Nc2ccccc2)c(-c2cccc(OCCCc3cn(CCCOCC#Cc4cccc5c4CN(C4CCC(=O)NC4=O)C5=O)nn3)c2)c(-c2ccc(F)cc2)n1CC[C@@H](O)C[C@@H](O)CC(=O)O` (stereo partly specified), for which the half-maximal degradation concentration (DC50) was above 3 µM.

`CC(C)c1c(C(=O)Nc2ccccc2)c(-c2cccc(OCCCCCc3cn(CCOCCOCCNc4cccc5c4C(=O)N(C4CCC(=O)NC4=O)C5=O)nn3)c2)c(-c2ccc(F)cc2)n1CC[C@@H](O)C[C@@H](O)CC(=O)O` (stereo partly specified): the DC50 was above 3 µM.

Take `CC(C)c1c(C(=O)Nc2ccccc2)c(-c2cccc(OCCCCCCc3cn(CCCCCCCNc4cccc5c4C(=O)N(C4CCC(=O)NC4=O)C5=O)nn3)c2)c(-c2ccc(F)cc2)n1CC[C@@H](O)C[C@@H](O)CC(=O)O` (stereo partly specified): the DC50 was 0.3 µM.

As to `CC(C)c1c(C(=O)Nc2ccccc2)c(-c2cccc(OCCCCCc3cn(CCOCCNc4cccc5c4C(=O)N(C4CCC(=O)NC4=O)C5=O)nn3)c2)c(-c2ccc(F)cc2)n1CC[C@@H](O)C[C@@H](O)CC(=O)O` (stereo partly specified), the DC50 turned out to be 3 µM.

Take `CC(C)c1c(C(=O)Nc2ccccc2)c(-c2cccc(OCCCc3cn(CCCCOCC#Cc4cccc5c4CN(C4CCC(=O)NC4=O)C5=O)nn3)c2)c(-c2ccc(F)cc2)n1CC[C@@H](O)C[C@@H](O)CC(=O)O` (stereo partly specified): the 50% degradation concentration (DC50) is above 3 µM.

`CC(C)c1c(C(=O)Nc2ccccc2)c(-c2cccc(OCCCc3cn(CCOCCNc4cccc5c4C(=O)N(C4CCC(=O)NC4=O)C5=O)nn3)c2)c(-c2ccc(F)cc2)n1CC[C@@H](O)C[C@@H](O)CC(=O)O` (stereo partly specified): the DC50 was above 3 µM.

On to `CC(C)c1c(C(=O)Nc2ccccc2)c(-c2cccc(OCCCCCc3cn(CCOCCOCCOCCOCCNc4cccc5c4C(=O)N(C4CCC(=O)NC4=O)C5=O)nn3)c2)c(-c2ccc(F)cc2)n1CC[C@@H](O)C[C@@H](O)CC(=O)O` (stereo partly specified), for which the DC50 came out at 0.5 µM.

As to `CC(C)c1c(C(=O)Nc2ccccc2)c(-c2cccc(OCCCc3cn(CCCCCCCOCC#Cc4cccc5c4CN(C4CCC(=O)NC4=O)C5=O)nn3)c2)c(-c2ccc(F)cc2)n1CC[C@@H](O)C[C@@H](O)CC(=O)O` (stereo partly specified), the DC50 was 0.7 µM.

For `CC(C)c1c(C(=O)Nc2ccccc2)c(-c2cccc(OCCCCc3cn(CCOCCOCCOCCNc4cccc5c4C(=O)N(C4CCC(=O)NC4=O)C5=O)nn3)c2)c(-c2ccc(F)cc2)n1CC[C@@H](O)C[C@@H](O)CC(=O)O` (stereo partly specified), the DC50 was above 3 µM.

As to `CC(C)c1c(C(=O)Nc2ccccc2)c(-c2cccc(OCCCc3cn(CCCOCCCc4cccc5c4CN(C4CCC(=O)NC4=O)C5=O)nn3)c2)c(-c2ccc(F)cc2)n1CC[C@@H](O)C[C@@H](O)CC(=O)O` (stereo partly specified), the DC50 is above 3 µM.

As for `CC(C)c1c(C(=O)Nc2ccccc2)c(-c2cccc(OCCCCc3cn(CCOCCOCCOCCOCCNc4ccc5c(c4)C(=O)N(C4CCC(=O)NC4=O)C5=O)nn3)c2)c(-c2ccc(F)cc2)n1CC[C@@H](O)C[C@@H](O)CC(=O)O` (stereo partly specified), the DC50 was above 3 µM.

For `CC(C)c1c(C(=O)Nc2ccccc2)c(-c2cccc(OCCCCc3cn(CCOCCOCCOCCNc4ccc5c(c4)C(=O)N(C4CCC(=O)NC4=O)C5=O)nn3)c2)c(-c2ccc(F)cc2)n1CC[C@@H](O)C[C@@H](O)CC(=O)O` (stereo partly specified), the DC50 is above 3 µM.

Regarding `CC(C)c1c(C(=O)Nc2ccccc2)c(-c2cccc(OCCCCCc3cn(CCOCCOCCOCCOCCNc4ccc5c(c4)C(=O)N(C4CCC(=O)NC4=O)C5=O)nn3)c2)c(-c2ccc(F)cc2)n1CC[C@@H](O)C[C@@H](O)CC(=O)O` (stereo partly specified), the half-maximal degradation concentration (DC50) is above 3 µM.

As for `CC(C)c1c(C(=O)Nc2ccccc2)c(-c2cccc(OCCCCc3cn(CCOCCOCCOCCOCCOCCNc4cccc5c4C(=O)N(C4CCC(=O)NC4=O)C5=O)nn3)c2)c(-c2ccc(F)cc2)n1CC[C@@H](O)C[C@@H](O)CC(=O)O` (stereo partly specified), the DC50 was above 3 µM.

`CC(C)c1c(C(=O)Nc2ccccc2)c(-c2cccc(OCCCCCc3cn(CCOCCOCCOCCOCCOCCNc4cccc5c4C(=O)N(C4CCC(=O)NC4=O)C5=O)nn3)c2)c(-c2ccc(F)cc2)n1CC[C@@H](O)C[C@@H](O)CC(=O)O` (stereo partly specified): the half-maximal degradation concentration (DC50) is 0.6 µM.

On to `CCN1C(=O)CCC(N2C(=O)c3cccc(NCCOCCOCCOCCOCCn4cc(CCCOc5cccc(-c6c(C(=O)Nc7ccccc7)c(C(C)C)n(CC[C@@H](O)C[C@@H](O)CC(=O)O)c6-c6ccc(F)cc6)c5)nn4)c3C2=O)C1=O` (stereo partly specified), for which the DC50 was above 3 µM.

Take `CC(C)c1c(C(=O)Nc2ccccc2)c(-c2cccc(OCCCc3cn(CCOCC#Cc4cccc5c4CN(C4CCC(=O)NC4=O)C5=O)nn3)c2)c(-c2ccc(F)cc2)n1CC[C@@H](O)C[C@@H](O)CC(=O)O` (stereo partly specified): the DC50 was above 3 µM.

Turning to `CC(C)c1c(C(=O)Nc2ccccc2)c(-c2cccc(OCCCc3cn(CCCCCCOCCCc4cccc5c4CN(C4CCC(=O)NC4=O)C5=O)nn3)c2)c(-c2ccc(F)cc2)n1CC[C@@H](O)C[C@@H](O)CC(=O)O` (stereo partly specified), the DC50 worked out at 0.5 µM.

`CC(C)c1c(C(=O)Nc2ccccc2)c(-c2cccc(OCCCc3cn(CCOCCCc4cccc5c4CN(C4CCC(=O)NC4=O)C5=O)nn3)c2)c(-c2ccc(F)cc2)n1CC[C@@H](O)C[C@@H](O)CC(=O)O` (stereo partly specified): the DC50 was above 3 µM.

For `CC(C)c1c(C(=O)Nc2ccccc2)c(-c2cccc(OCCCc3cn(CCOCCOCCNc4cccc5c4C(=O)N(C4CCC(=O)NC4=O)C5=O)nn3)c2)c(-c2ccc(F)cc2)n1CC[C@@H](O)C[C@@H](O)CC(=O)O` (stereo partly specified), the DC50 is above 3 µM.

For `CC(C)c1c(C(=O)Nc2ccccc2)c(-c2cccc(OCCCc3cn(CCOCCOCCOCCNc4ccc5c(c4)C(=O)N(C4CCC(=O)NC4=O)C5=O)nn3)c2)c(-c2ccc(F)cc2)n1CC[C@@H](O)C[C@@H](O)CC(=O)O` (stereo partly specified), the DC50 was above 3 µM.

In the case of `CC(C)c1c(C(=O)Nc2ccccc2)c(-c2cccc(OCCCCc3cn(CCOCCOCCNc4cccc5c4C(=O)N(C4CCC(=O)NC4=O)C5=O)nn3)c2)c(-c2ccc(F)cc2)n1CC[C@@H](O)C[C@@H](O)CC(=O)O` (stereo partly specified), the DC50 was above 3 µM.

As for `CC(C)c1c(C(=O)Nc2ccccc2)c(-c2cccc(OCCCCCCCc3cn(CCCCCCCNc4cccc5c4C(=O)N(C4CCC(=O)NC4=O)C5=O)nn3)c2)c(-c2ccc(F)cc2)n1CC[C@@H](O)C[C@@H](O)CC(=O)O` (stereo partly specified), the DC50 was found to be 0.5 µM.
